Tests used:
[1] = test system: Rattus norvegicus; assay: Hypotensive activity in normotensive Wistar rat assessed as reduction of diastolic blood pressure at 0.31 mg/kg, iv after 60 mins; assay type: functional, Artery
Procedure, shortened: (§1)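 Male normotensive Wistar rats were anaesthetised with thiopental 75 mg/kg ip. The right carotid artery was cannulated with heparinised saline for pressure recording. After 5 min of stabilisation, compound was injected into the tail vein at 1 mL/kg. Systolic and diastolic pressure were followed up to 60 min. Data are means ± SEM of 5–6 rats, analysed by one-way ANOVA.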

[2] = test system: Rattus norvegicus; assay: Hypotensive activity in normotensive Wistar rat assessed as reduction of diastolic blood pressure at 0.625 mg/kg, iv after 30 mins; assay type: functional, Artery; procedure, shortened: as §1
[3] = test system: Rattus norvegicus; assay: Hypotensive activity in normotensive Wistar rat assessed as reduction of diastolic blood pressure at 0.16 mg/kg, iv after 5 mins; assay type: functional, Artery; procedure, shortened: as §1
[4] = test system: Rattus norvegicus; assay: Hypotensive activity in normotensive Wistar rat assessed as reduction of diastolic blood pressure at 0.31 mg/kg, iv after 10 mins; assay type: functional, Artery; procedure, shortened: as §1
[5] = test system: Rattus norvegicus; assay: Hypotensive activity in normotensive Wistar rat assessed as reduction of systolic blood pressure at 0.31 mg/kg, iv after 60 mins; assay type: functional, Artery
Procedure, shortened: (§2)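 Male normotensive Wistar rats (170–350 g) anaesthetised with thiopental 75 mg/kg ip; right carotid artery cannulated with heparinised saline-filled polyethylene tubing for pressure recording. After a 5 min stabilisation, compound given into the caudal vein at 1 mL/kg. Systolic pressure is recorded at 0, 5, 10, 20, 30 and 60 min, and the data are reported as mean ± SEM of five to six animals, with one-way ANOVA.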

[6] = test system: Rattus norvegicus; assay: Hypotensive activity in normotensive Wistar rat assessed as reduction of diastolic blood pressure at 0.625 mg/kg, iv after 20 mins; assay type: functional, Artery; procedure, shortened: as §1
[7] = test system: Rattus norvegicus; assay: Hypotensive activity in normotensive Wistar rat assessed as reduction of systolic blood pressure at 0.16 mg/kg, iv after 10 mins; assay type: functional, Artery; procedure, shortened: as §1
[8] = test system: Rattus norvegicus; assay: Hypotensive activity in normotensive Wistar rat assessed as reduction of systolic blood pressure at 0.31 mg/kg, iv after 5 mins; assay type: functional, Artery; procedure, shortened: as §2
[9] = test system: Rattus norvegicus; assay: Hypotensive activity in normotensive Wistar rat assessed as reduction of diastolic blood pressure at 0.31 mg/kg, iv after 30 mins; assay type: functional, Artery; procedure, shortened: as §1
[10] = test system: Rattus norvegicus; assay: Hypotensive activity in normotensive Wistar rat assessed as reduction of systolic blood pressure at 0.625 mg/kg, iv after 5 mins; assay type: functional, Artery; procedure, shortened: as §2
[11] = test system: Rattus norvegicus; assay: Hypotensive activity in normotensive Wistar rat assessed as reduction of systolic blood pressure at 0.16 mg/kg, iv after 20 mins; assay type: functional, Artery; procedure, shortened: as §2
[12] = test system: Rattus norvegicus; assay: Hypotensive activity in normotensive Wistar rat assessed as reduction of diastolic blood pressure at 0.625 mg/kg, iv after 10 mins; assay type: functional, Artery; procedure, shortened: as §1
[13] = test system: Rattus norvegicus; assay: Hypotensive activity in normotensive Wistar rat assessed as reduction of systolic blood pressure at 0.16 mg/kg, iv after 60 mins; assay type: functional, Artery; procedure, shortened: as §2
[14] = test system: Rattus norvegicus; assay: Hypotensive activity in normotensive Wistar rat assessed as reduction of diastolic blood pressure at 0.16 mg/kg, iv after 10 mins; assay type: functional, Artery; procedure, shortened: as §1
[15] = test system: Rattus norvegicus; assay: Hypotensive activity in normotensive Wistar rat assessed as reduction of systolic blood pressure at 0.16 mg/kg, iv after 5 mins; assay type: functional, Artery; procedure, shortened: as §2
[16] = test system: Rattus norvegicus; assay: Hypotensive activity in normotensive Wistar rat assessed as reduction of systolic blood pressure at 0.625 mg/kg, iv after 60 mins; assay type: functional, Artery; procedure, shortened: as §2
[17] = test system: Rattus norvegicus; assay: Hypotensive activity in normotensive Wistar rat assessed as reduction of diastolic blood pressure at 0.16 mg/kg, iv after 20 mins; assay type: functional, Artery; procedure, shortened: as §1
[18] = test system: Rattus norvegicus; assay: Hypotensive activity in normotensive Wistar rat assessed as reduction of diastolic blood pressure at 0.31 mg/kg, iv after 20 mins; assay type: functional, Artery; procedure, shortened: as §1
[19] = test system: Rattus norvegicus; assay: Hypotensive activity in normotensive Wistar rat assessed as reduction of diastolic blood pressure at 0.625 mg/kg, iv after 60 mins; assay type: functional, Artery; procedure, shortened: as §1
[20] = test system: Rattus norvegicus; assay: Hypotensive activity in normotensive Wistar rat assessed as reduction of diastolic blood pressure at 1.25 mg/kg, iv after 60 mins; assay type: functional, Artery; procedure, shortened: as §1
[21] = test system: Rattus norvegicus; assay: Hypotensive activity in normotensive Wistar rat assessed as reduction of systolic blood pressure at 1.25 mg/kg, iv after 60 mins; assay type: functional, Artery; procedure, shortened: as §2
[22] = test system: Rattus norvegicus; assay: Hypotensive activity in normotensive Wistar rat assessed as reduction of diastolic blood pressure at 1.25 mg/kg, iv after 5 mins; assay type: functional, Artery; procedure, shortened: as §1
[23] = test system: Rattus norvegicus; assay: Hypotensive activity in normotensive Wistar rat assessed as reduction of systolic blood pressure at 1.25 mg/kg, iv after 20 mins; assay type: functional, Artery; procedure, shortened: as §2
[24] = test system: Rattus norvegicus; assay: Hypotensive activity in normotensive Wistar rat assessed as reduction of systolic blood pressure at 1.25 mg/kg, iv after 5 mins; assay type: functional, Artery; procedure, shortened: as §2
[25] = test system: Rattus norvegicus; assay: Hypotensive activity in normotensive Wistar rat assessed as reduction of diastolic blood pressure at 1.25 mg/kg, iv after 20 mins; assay type: functional, Artery; procedure, shortened: as §1
[26] = test system: Rattus norvegicus; assay: Hypotensive activity in normotensive Wistar rat assessed as reduction of diastolic blood pressure at 1.25 mg/kg, iv after 10 mins; assay type: functional, Artery; procedure, shortened: as §1
[27] = test system: Rattus norvegicus; assay: Cardiotoxicity in Wistar rat assessed as QT interval at 10 mg/kg, iv after 15 mins by ECG analysis; assay type: toxicity, organism-based; design: dose 10 mg/kg, route intravenous; details: in vivo, 0.25 h
Procedure, shortened: (§3)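 Male normotensive Wistar rats, 170–350 g, six per group. Compound given iv at a constant volume of 1 mL/kg. ECG was recorded just before dosing and at 1, 5 and 15 min after. PQ, QRS and QT intervals and heart rate were read from the trace. Groups were compared by one-way ANOVA.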

[28] = test system: Rattus norvegicus; assay: Cardiotoxicity in Wistar rat assessed as hear beats per min at 10 mg/kg, iv after 5 mins by ECG analysis; assay type: toxicity, organism-based; design: dose 10 mg/kg, route intravenous; details: in vivo; procedure, shortened: as §3
[29] = test system: Rattus norvegicus; assay: Cardiotoxicity in Wistar rat assessed as QRS interval at 10 mg/kg, iv after 5 mins by ECG analysis; assay type: toxicity, organism-based; design: dose 10 mg/kg, route intravenous; details: in vivo; procedure, shortened: as §3
[30] = test system: Rattus norvegicus; assay: Cardiotoxicity in Wistar rat assessed as QT interval at 10 mg/kg, iv after 5 mins by ECG analysis; assay type: toxicity, organism-based; design: dose 10 mg/kg, route intravenous; details: in vivo; procedure, shortened: as §3
[31] = test system: Rattus norvegicus; assay: Cardiotoxicity in Wistar rat assessed as hear beats per min at 10 mg/kg, iv after 15 mins by ECG analysis; assay type: toxicity, organism-based; design: dose 10 mg/kg, route intravenous; details: in vivo, 0.25 h; procedure, shortened: as §3
[32] = test system: Rattus norvegicus; assay: Cardiotoxicity in Wistar rat assessed as PQ interval at 10 mg/kg, iv after 15 mins by ECG analysis; assay type: toxicity, organism-based; design: dose 10 mg/kg, route intravenous; details: in vivo, 0.25 h; procedure, shortened: as §3
[33] = test system: Rattus norvegicus; assay: Cardiotoxicity in Wistar rat assessed as QRS interval at 10 mg/kg, iv after 15 mins by ECG analysis; assay type: toxicity, organism-based; design: dose 10 mg/kg, route intravenous; details: in vivo, 0.25 h; procedure, shortened: as §3
[34] = test system: Rattus norvegicus; assay: Cardiotoxicity in Wistar rat assessed as hear beats per min at 10 mg/kg, iv after 10 mins by ECG analysis; assay type: toxicity, organism-based; design: dose 10 mg/kg, route intravenous; details: in vivo
[35] = test system: Rattus norvegicus; assay: Cardiotoxicity in Wistar rat assessed as QT interval at 5 mg/kg, iv after 5 mins by ECG analysis; assay type: toxicity, organism-based; design: dose 5 mg/kg, route intravenous; details: in vivo; procedure, shortened: as §3
[36] = test system: Rattus norvegicus; assay: Cardiotoxicity in Wistar rat assessed as QRS interval at 5 mg/kg, iv after 5 mins by ECG analysis; assay type: toxicity, organism-based; design: dose 5 mg/kg, route intravenous; details: in vivo; procedure, shortened: as §3
[37] = test system: Rattus norvegicus; assay: Cardiotoxicity in Wistar rat assessed as QRS interval at 5 mg/kg, iv after 15 mins by ECG analysis; assay type: toxicity, organism-based; design: dose 5 mg/kg, route intravenous; details: in vivo, 0.25 h; procedure, shortened: as §3
[38] = test system: Rattus norvegicus; assay: Cardiotoxicity in Wistar rat assessed as hear beats per min at 5 mg/kg, iv after 5 mins by ECG analysis; assay type: toxicity, organism-based; design: dose 5 mg/kg, route intravenous; details: in vivo; procedure, shortened: as §3
[39] = test system: Rattus norvegicus; assay: Cardiotoxicity in Wistar rat assessed as PQ interval at 5 mg/kg, iv after 5 mins by ECG analysis; assay type: toxicity, organism-based; design: dose 5 mg/kg, route intravenous; details: in vivo; procedure, shortened: as §3
[40] = test system: Rattus norvegicus; assay: Cardiotoxicity in Wistar rat assessed as hear beats per min at 5 mg/kg, iv after 10 mins by ECG analysis; assay type: toxicity, organism-based; design: dose 5 mg/kg, route intravenous; details: in vivo

## COc1ccccc1N1CCN(CCCOc2cccc3c(=O)c4ccccc4oc23)CC1.Cl
[1]
  Activity: 97.2 mmHg
[2]
  Activity: 111.7 mmHg
[3]
  Activity: 97 mmHg
[4]
  Activity: 107.7 mmHg
[5]
  Activity: 116 mmHg
[6]
  Activity: 110.5 mmHg
[7]
  Activity: 114 mmHg
[8]
  Activity: 122 mmHg
[9]
  Activity: 103.3 mmHg
[10]
  Activity: 122 mmHg
[11]
  Activity: 113.4 mmHg
[12]
  Activity: 106.5 mmHg
[13]
  Activity: 108.2 mmHg
[14]
  Activity: 99.2 mmHg
[15]
  Activity: 109.6 mmHg
[16]
  Activity: 129.5 mmHg
[17]
  Activity: 101 mmHg
[18]
  Activity: 105.7 mmHg
[19]
  Activity: 112 mmHg

## COc1ccccc1N1CCN(CC(COc2cccc3c(=O)c4ccccc4oc23)OC(C)=O)CC1.Cl (racemic)
[20]
  Activity: 89.6 mmHg
[2]
  Activity: 93.2 mmHg
[21]
  Activity: 116.6 mmHg
[22]
  Activity: 92.8 mmHg
[23]
  Activity: 117 mmHg
[24]
  Activity: 119 mmHg
[6]
  Activity: 95.4 mmHg
[10]
  Activity: 124.8 mmHg
[25]
  Activity: 92.2 mmHg
[12]
  Activity: 96.4 mmHg
[26]
  Activity: 93.6 mmHg
[16]
  Activity: 123.2 mmHg
[19]
  Activity: 92 mmHg

## COc1ccccc1N1CCN(CC(O)COc2cccc3c(=O)c4ccccc4oc23)CC1.Cl (racemic)
[1]
  Activity: 98.4 mmHg
[3]
  Activity: 109.2 mmHg
[4]
  Activity: 103 mmHg
[5]
  Activity: 116 mmHg
[7]
  Activity: 124.8 mmHg
[8]
  Activity: 122.8 mmHg
[9]
  Activity: 100.6 mmHg
[11]
  Activity: 118.5 mmHg
[13]
  Activity: 115.2 mmHg
[14]
  Activity: 110.2 mmHg
[15]
  Activity: 124 mmHg
[17]
  Activity: 103.8 mmHg
[18]
  Activity: 102 mmHg

## Cl.Cl.Cl.O=c1c2ccc(Cl)cc2oc2c(OCC(O)CN3CCN(CCOc4ccccc4)CC3)cccc12 (racemic)
[20]
  Activity: 103.6 mmHg
[21]
  Activity: 114.8 mmHg
[22]
  Activity: 102.6 mmHg
[23]
  Activity: 110.8 mmHg
[24]
  Activity: 117.2 mmHg
[27]
  Activity: 53.2 ms
[28]
  Activity: 303.69 bpm
[29]
  Activity: 18.8 ms
[30]
  Activity: 54.4 ms
[25]
  Activity: 97.4 mmHg
[31]
  Activity: 283.41 bpm
[26]
  Activity: 101.2 mmHg
[32]
  Activity: 32.81 ms
[33]
  Activity: 20.4 ms
[34]
  Activity: 242.43 bpm

## Cl.Cl.Cl.O=c1c2ccc(Cl)cc2oc2c(OCC(O)CN3CCN(C/C=C/c4ccccc4)CC3)cccc12 (racemic)
[35]
  Activity: 73.6 ms
[36]
  Activity: 20.2 ms
[37]
  Activity: 20.3 ms
[38]
  Activity: 317.3 bpm
[39]
  Activity: 45.7 ms
[40]
  Activity: 324.3 bpm

## Cl.Cl.Cl.O=c1c2ccc(Cl)cc2oc2c(OCC(O)CN3CCN(Cc4ccccc4)CC3)cccc12 (racemic)
[27]
  Activity: 78.8 ms
[28]
  Activity: 295.3 bpm
[29]
  Activity: 19.2 ms
[30]
  Activity: 74 ms
[31]
  Activity: 268.8 bpm
[32]
  Activity: 40.9 ms
[33]
  Activity: 20.1 ms
[34]
  Activity: 285 bpm

## Cl.Cl.O=c1c2ccccc2oc2c(OCC(O)CN3CCN(C/C=C/c4ccccc4)CC3)cccc12 (racemic)
[35]
  Activity: 76.4 ms
[36]
  Activity: 23.4 ms
[37]
  Activity: 24 ms
[38]
  Activity: 328 bpm
[39]
  Activity: 41.5 ms
[40]
  Activity: 311.3 bpm

From ChEMBL document CHEMBL2311390, “Synthesis and preliminary evaluation of pharmacological properties of some piperazine derivatives of xanthone” (Bioorg Med Chem, 2013)
